Assay results as given in ChEMBL document CHEMBL3804775, “Development of a Potent, Specific CDK8 Kinase Inhibitor Which Phenocopies CDK8/19 Knockout Cells” (ACS Med Chem Lett, 2016).
pEC50, pIC50: −log10 of the molar value. Values after ≈ are worked out from the molar mass of the structure shown. Active and inactive are the calls of the source. No cut-off for these calls is given here.

Experiments:
[1] = molecular target: PAS domain-containing serine/threonine-protein kinase (Homo sapiens) (UniProt Q96RG2); assay: Inhibition of human recombinant GST-tagged PASK (879 to 1323 residues) expressed in baculovirus expression system at 0.1 uM relative to control
Chain of PAS domain-containing serine/threonine-protein kinase (Homo sapiens) (Q96RG2 whole entry, the tested form may be a part): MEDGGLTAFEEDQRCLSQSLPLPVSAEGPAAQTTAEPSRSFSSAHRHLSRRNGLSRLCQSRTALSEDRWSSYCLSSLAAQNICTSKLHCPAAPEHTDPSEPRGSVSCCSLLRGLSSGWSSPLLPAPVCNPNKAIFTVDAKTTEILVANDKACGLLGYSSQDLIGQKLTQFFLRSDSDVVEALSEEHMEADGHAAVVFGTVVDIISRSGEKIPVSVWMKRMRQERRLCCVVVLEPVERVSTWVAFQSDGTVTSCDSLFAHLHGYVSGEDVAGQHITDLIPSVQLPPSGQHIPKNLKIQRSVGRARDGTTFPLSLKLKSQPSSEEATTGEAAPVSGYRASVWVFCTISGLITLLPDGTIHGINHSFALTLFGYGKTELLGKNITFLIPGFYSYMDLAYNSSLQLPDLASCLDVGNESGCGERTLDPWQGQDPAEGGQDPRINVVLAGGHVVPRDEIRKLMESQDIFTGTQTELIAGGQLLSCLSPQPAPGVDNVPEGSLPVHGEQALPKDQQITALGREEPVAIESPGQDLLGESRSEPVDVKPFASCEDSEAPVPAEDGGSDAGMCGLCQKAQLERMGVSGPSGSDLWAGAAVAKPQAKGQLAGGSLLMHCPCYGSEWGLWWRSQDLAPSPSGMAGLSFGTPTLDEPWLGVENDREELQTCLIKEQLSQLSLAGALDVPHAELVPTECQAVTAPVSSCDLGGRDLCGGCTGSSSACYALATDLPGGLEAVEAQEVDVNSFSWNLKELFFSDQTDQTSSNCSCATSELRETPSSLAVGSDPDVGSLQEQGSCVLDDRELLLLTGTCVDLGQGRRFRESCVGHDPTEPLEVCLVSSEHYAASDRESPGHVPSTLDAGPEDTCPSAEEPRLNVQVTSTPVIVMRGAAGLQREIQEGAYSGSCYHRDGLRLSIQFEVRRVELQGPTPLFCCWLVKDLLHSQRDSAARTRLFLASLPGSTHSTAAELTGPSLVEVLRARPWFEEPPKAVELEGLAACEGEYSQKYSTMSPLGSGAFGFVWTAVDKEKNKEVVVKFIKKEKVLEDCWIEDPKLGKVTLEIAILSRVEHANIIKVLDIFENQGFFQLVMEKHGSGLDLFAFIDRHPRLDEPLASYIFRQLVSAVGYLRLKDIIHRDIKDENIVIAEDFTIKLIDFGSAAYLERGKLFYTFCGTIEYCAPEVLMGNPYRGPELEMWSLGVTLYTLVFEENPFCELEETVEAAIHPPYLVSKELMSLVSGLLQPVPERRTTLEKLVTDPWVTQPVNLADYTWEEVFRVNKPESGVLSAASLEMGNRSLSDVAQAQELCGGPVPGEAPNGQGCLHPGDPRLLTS
Summary of the method: (§1)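 Single-point kinase selectivity screen at 0.1 μM compound across a panel of 52 kinases, recorded as percent inhibition for each kinase.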

[2] = molecular target: Serine/threonine-protein kinase Nek4 (Homo sapiens) (UniProt P51957); assay: Inhibition of full length human recombinant GST-tagged NEK4 expressed in baculovirus expression system using Ser/Thr peptide 17 substrate at 0.1 uM by Z-Lyte assay relative to control; summary of the method: as §1
Chain of Serine/threonine-protein kinase Nek4 (Homo sapiens) (P51957 whole entry, looked up): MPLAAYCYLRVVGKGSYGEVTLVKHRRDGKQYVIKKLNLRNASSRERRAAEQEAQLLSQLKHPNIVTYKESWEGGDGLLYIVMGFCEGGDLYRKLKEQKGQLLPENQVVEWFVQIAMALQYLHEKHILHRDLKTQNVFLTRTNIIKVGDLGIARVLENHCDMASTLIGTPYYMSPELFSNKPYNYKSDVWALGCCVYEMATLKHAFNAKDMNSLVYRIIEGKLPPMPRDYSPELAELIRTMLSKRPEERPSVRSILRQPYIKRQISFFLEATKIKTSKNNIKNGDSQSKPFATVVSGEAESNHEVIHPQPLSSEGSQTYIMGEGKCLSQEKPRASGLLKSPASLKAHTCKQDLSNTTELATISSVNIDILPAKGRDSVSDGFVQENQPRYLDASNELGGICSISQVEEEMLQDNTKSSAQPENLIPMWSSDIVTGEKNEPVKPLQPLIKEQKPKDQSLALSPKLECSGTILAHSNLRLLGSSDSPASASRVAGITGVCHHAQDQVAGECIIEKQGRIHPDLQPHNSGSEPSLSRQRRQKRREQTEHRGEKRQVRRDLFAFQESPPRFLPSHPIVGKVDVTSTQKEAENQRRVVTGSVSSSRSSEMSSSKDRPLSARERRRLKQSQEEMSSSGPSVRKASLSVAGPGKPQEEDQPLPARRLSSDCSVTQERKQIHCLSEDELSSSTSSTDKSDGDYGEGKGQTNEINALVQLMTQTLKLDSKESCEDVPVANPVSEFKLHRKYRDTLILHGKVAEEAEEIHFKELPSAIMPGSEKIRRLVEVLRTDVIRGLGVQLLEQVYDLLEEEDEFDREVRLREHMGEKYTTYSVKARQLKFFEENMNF

[3] = molecular target: Glycogen synthase kinase-3 alpha (Homo sapiens) (UniProt P49840); assay: Inhibition of recombinant GSK3alpha (unknown origin) at 0.1 uM relative to control
Chain of Glycogen synthase kinase-3 alpha (Homo sapiens) (P49840 2-483 limits assumed): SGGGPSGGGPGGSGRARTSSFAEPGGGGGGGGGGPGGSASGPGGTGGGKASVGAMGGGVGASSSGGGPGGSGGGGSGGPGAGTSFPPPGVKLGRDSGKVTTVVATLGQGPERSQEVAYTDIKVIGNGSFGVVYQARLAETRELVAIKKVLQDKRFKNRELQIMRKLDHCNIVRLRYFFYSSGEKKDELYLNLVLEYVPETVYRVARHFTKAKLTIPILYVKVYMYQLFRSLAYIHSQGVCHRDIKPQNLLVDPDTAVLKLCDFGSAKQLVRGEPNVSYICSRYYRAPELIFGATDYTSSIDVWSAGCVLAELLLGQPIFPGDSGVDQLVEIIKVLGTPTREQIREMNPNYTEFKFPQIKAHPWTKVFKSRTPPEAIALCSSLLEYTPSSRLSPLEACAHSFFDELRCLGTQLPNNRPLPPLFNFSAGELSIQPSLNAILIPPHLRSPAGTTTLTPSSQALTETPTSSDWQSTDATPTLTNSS
Summary of the method: (§2)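 Single-concentration screen at 0.1 μM within a 52-kinase selectivity panel, with percent inhibition reported for each kinase.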

CDK8/Cyclin C = CDK8/Cyclin C (Homo sapiens, UniProt P49336); assay: Inhibition of full length human recombinant His-tagged CDK8/Cyclin C expressed in baculovirus expression system by fluorescence polarization assay
Chain of CDK8/Cyclin C (P49336 whole entry): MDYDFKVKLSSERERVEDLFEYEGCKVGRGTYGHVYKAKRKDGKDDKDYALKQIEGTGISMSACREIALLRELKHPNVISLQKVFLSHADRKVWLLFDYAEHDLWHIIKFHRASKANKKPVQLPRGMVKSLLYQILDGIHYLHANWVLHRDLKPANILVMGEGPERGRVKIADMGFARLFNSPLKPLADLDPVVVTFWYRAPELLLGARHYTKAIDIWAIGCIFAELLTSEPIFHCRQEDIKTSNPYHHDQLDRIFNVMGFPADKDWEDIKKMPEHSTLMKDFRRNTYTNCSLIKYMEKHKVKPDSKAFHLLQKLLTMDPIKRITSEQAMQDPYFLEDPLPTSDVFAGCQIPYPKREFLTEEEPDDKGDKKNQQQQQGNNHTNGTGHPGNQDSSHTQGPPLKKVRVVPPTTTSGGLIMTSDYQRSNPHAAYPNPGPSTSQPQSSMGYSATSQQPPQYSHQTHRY
Chain of CDK8/Cyclin C (P24863 whole entry, further chain): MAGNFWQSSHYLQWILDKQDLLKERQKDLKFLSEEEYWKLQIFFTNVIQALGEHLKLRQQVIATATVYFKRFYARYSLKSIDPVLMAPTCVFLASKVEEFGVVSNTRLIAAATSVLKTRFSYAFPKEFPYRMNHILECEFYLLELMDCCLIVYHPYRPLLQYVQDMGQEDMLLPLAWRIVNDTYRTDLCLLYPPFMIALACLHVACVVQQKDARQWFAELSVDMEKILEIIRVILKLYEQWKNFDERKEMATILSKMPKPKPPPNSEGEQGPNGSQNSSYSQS

[4] = molecular target: CDK9/cyclin T1 (Homo sapiens) (UniProt O60563+P50750); assay: Inhibition of full length human recombinant His-tagged CDK9/Cyclin T expressed in baculovirus expression system using Cdk7/9tide as substrate at 0.1 uM by adapta assay relative to control; summary of the method: as §1
[5] = molecular target: T1, Homeodomain-interacting protein kinase 4 (Homo sapiens) (UniProt Q8NE63); assay: Inhibition of full length human recombinant N-terminal GST-tagged HIPK4 expressed in baculovirus expression system using Ser/Thr peptide 18 substrate at 0.1 uM by Z-Lyte assay relative to control; summary of the method: as §2
T1 sequence (whole entry): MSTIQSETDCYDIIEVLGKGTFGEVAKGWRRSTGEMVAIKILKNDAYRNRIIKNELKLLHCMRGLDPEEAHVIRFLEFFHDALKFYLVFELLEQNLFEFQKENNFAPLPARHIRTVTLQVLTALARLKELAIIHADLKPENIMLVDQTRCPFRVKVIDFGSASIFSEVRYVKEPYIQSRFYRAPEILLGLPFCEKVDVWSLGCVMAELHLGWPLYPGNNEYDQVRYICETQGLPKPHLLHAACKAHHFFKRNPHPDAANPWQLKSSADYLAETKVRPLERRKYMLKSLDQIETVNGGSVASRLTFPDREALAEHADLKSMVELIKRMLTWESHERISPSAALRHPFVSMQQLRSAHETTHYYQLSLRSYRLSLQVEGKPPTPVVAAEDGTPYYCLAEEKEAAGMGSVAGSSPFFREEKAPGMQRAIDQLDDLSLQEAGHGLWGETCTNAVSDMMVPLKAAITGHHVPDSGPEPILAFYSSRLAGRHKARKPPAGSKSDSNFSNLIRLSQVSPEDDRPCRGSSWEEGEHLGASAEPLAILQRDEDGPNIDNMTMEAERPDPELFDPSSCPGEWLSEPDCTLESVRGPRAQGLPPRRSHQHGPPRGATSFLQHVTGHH

[6] = Permeability from apical to basolateral side in MDCK cells; type: ADME, cell-based, Canis lupus familiaris; conditions: dog, read-out: permeability
[7] = Antiproliferative activity against human HCT116 cells after 72 hrs by Celltiter-Glo reagent based assay in presence of 0.625% fetal bovine serum; type: functional, cell-based; conditions: HCT-116, 72 h
[8] = Antiproliferative activity against human HCT116 cells after 72 hrs by Celltiter-Glo reagent based assay in presence of 10% fetal bovine serum; type: functional, cell-based; conditions: HCT-116, 72 h
[9] = Plasma protein binding in rat; type: ADME, cell-free; conditions: read-out: PPB (converted)
[10] = Plasma protein binding in mouse; type: ADME, cell-free; conditions: read-out: PPB (converted)
[11] = Kinetic solubility in DMSO/phosphate buffered saline at pH 7.4 at 200 uM after 24 hrs by UHPLC based chemiluminescent nitrogen detection method; type: physicochemical; conditions: read-out: Kinetic_solubility
[12] = Plasma protein binding in human; type: ADME, cell-free; conditions: read-out: PPB (converted)
[13] = Ratio of EC50 for antiproliferative activity against human HCT116 cells after 72 hrs by Celltiter-Glo reagent based assay to IC50 for inhibition of full length human recombinant His-tagged CDK8/Cyclin C expressed in baculovirus expression system by fluorescence polarization assay; parameters: species or system HCT-116
CDK9/cyclin T1 = CDK9/cyclin T1 (Homo sapiens, UniProt P50750); assay: Inhibition of full length human recombinant His-tagged CDK9/Cyclin T expressed in baculovirus expression system using Cdk7/9tide as substrate by adapta assay
Chain of CDK9/cyclin T1 (O60563 whole entry): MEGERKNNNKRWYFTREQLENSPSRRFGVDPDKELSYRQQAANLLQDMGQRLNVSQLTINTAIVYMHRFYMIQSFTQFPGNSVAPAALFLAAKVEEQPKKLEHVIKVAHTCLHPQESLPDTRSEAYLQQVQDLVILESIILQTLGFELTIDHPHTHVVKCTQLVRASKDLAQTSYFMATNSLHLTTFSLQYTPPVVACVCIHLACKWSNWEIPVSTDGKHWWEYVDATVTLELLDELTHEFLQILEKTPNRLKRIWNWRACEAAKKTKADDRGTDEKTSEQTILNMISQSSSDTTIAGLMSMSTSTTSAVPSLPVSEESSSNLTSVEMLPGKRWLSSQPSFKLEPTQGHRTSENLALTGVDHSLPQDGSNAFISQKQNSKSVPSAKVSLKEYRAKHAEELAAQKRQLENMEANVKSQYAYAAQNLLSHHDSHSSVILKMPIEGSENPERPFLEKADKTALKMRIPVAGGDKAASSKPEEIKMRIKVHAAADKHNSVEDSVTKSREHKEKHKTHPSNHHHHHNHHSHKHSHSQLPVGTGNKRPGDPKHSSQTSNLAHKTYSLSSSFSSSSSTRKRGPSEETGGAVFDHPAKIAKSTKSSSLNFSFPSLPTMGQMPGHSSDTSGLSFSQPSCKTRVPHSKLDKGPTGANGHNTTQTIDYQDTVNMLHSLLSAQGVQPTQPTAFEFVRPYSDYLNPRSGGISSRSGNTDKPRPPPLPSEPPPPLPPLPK
Chain of CDK9/cyclin T1 (P50750 whole entry): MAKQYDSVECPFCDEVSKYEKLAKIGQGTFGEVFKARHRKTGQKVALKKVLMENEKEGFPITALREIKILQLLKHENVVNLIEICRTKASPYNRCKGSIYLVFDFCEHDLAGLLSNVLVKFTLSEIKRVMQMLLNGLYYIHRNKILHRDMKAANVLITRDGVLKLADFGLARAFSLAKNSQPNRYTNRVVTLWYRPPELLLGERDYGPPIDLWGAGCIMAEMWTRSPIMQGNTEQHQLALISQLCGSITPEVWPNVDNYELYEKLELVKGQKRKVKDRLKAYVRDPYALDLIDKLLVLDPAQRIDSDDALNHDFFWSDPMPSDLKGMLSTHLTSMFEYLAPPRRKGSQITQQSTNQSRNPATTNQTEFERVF

HCT-116 [14] = assay: Antiproliferative activity against CDK8/CDK19 double knockout human HCT116 cells after 72 hrs by Celltiter-Glo reagent based assay; type: functional, cell-based
Summary of the method: (§3)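 HCT-116 CDK8 knockout and CDK8/CDK19 double knockout clones, derived from wild-type HCT-116, were incubated alongside the parent line with varying concentrations of compound. Cell viability was read at 72 h to give growth-inhibition curves.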

HCT-116 [15] = assay: Antiproliferative activity against CDK8 knockout human HCT116 cells after 72 hrs by Celltiter-Glo reagent based assay; type: functional, cell-based; summary of the method: as §3

SMILES	pIC50 (CDK8/Cyclin C)	Papp A→B [6] [×10⁻⁶ cm/s]	fraction unbound [9]	fraction unbound [10]	solubility kinetic at 24 h, 200 µM [11] [µM]	fraction unbound [12]	other results
NC(=O)c1ccc(-c2ccc(Oc3cncc4sc(-c5nn[nH]n5)cc34)cc2)cc1	8.52	1.9	–	–	–	–	inhibition [1]: > 80%; inhibition [2]: > 80%; inhibition [3]: > 80%; inhibition [4]: > 50%; inhibition [5]: > 80%
CN(C)C(=O)c1cc2c(Oc3ccc(Cl)cc3)cncc2s1	7.12	–	–	–	–	–	–
N#Cc1ccc(Oc2cncc3sc(-c4nnn[nH]4)cc23)cc1	9.00	2.5	–	–	–	–	pEC50 [7]: < 5.00; pEC50 [8]: < 5.00
COC(=O)c1cc2c(Oc3ccc(Cl)cc3)cncc2s1	7.21	–	–	–	–	–	–
c1ccc(Oc2cncc3sc(-c4nn[nH]n4)cc23)cc1	8.08	4.1	–	–	–	–	–
Ic1ccc(Oc2cncc3sc(-c4nn[nH]n4)cc23)cc1	9.15	24	–	–	–	–	inhibition [1]: > 50%; inhibition [2]: > 30%; inhibition [3]: > 80%; inhibition [4]: > 30%; inhibition [5]: > 80%
COc1ccc(Oc2cncc3sc(C(N)=O)cc23)cc1	7.60	–	0.06	0.098	10 (≈ 3 µg/mL)	0.064	–
O=C(O)c1cc2c(Oc3ccc(Cl)cc3)cncc2s1	8.55	–	0.003	0.003	–	0.002	pEC50 [7]: < 5.00; pEC50 [8]: < 5.00
NC(=O)c1cc2c(Oc3ccc(OC(F)(F)F)cc3)cncc2s1	7.92	–	0.032	0.028	< 1	0.021	pEC50 [7]: < 5.00; pEC50 [8]: < 5.00
NC(=O)c1cc2c(Oc3ccc(Cl)cc3)cnc(F)c2s1	7.80	–	–	–	< 1	–	–
CNC(=O)c1cc2c(Oc3ccc(I)cc3)cncc2s1	8.28	–	0.001	0.002	–	0.002	–
Clc1ccc(Oc2cncc3sc(-c4nnn[nH]4)cc23)cc1	8.96	11	–	–	–	–	pEC50 [7]: < 5.00; pEC50 [8]: < 5.00
CC(C)NC(=O)c1cc2c(Oc3ccc(Cl)cc3)cncc2s1	7.00	–	–	–	–	–	–
CC(=O)c1cc2c(Oc3ccc(Cl)cc3)cncc2s1	7.49	–	0.002	0.003	–	0.003	–
O=C(NC1CC1)c1cc2c(Oc3ccc(Cl)cc3)cncc2s1	7.62	–	0.007	0.009	–	0.008	–
Cc1ccc(Oc2cncc3sc(-c4nn[nH]n4)cc23)cc1	8.80	12	–	–	–	–	pEC50 [7]: < 5.00; pEC50 [8]: < 5.00
CCC(=O)c1cc2c(Oc3ccc(Cl)cc3)cncc2s1	7.54	–	< 0.001	< 0.001	–	< 0.001	–

SMILES	pIC50 (CDK8/Cyclin C)	Papp A→B [6] [×10⁻⁶ cm/s]	fraction unbound [9]	fraction unbound [10]	solubility kinetic at 24 h, 200 µM [11] [µM]	fraction unbound [12]	other results
O=C(c1cc2c(Oc3ccc(Cl)cc3)cncc2s1)C1CC1	7.23	–	–	–	–	–	–
FC(F)(F)Oc1ccc(Oc2cncc3sc(-c4nnn[nH]4)cc23)cc1	8.96	24	–	–	–	–	pEC50 [7]: < 5.00; pEC50 [8]: < 5.00
CNC(=O)c1cc2c(Oc3ccc(Cl)cc3)cncc2s1	8.09	–	0.01	0.023	–	0.015	–
CN1CC[C@H](c2c(O)cc(O)c3c(=O)cc(-c4ccccc4Cl)oc23)[C@H](O)C1 [ALVOCIDIB]	–	–	–	–	–	–	pEC50 [8]: 7.47
N#Cc1ccc(Oc2cncc3sc(C(N)=O)cc23)cc1	8.29	–	0.127	0.109	8 (≈ 2.36 µg/mL)	0.153	–
NC(=O)c1cc2c(Oc3ccc(Cl)cc3)cnc(N)c2s1	8.82	–	0.023	0.041	5.5 (≈ 1.76 µg/mL)	0.0187	Ratio [13]: 1000; pIC50 (CDK9/cyclin T1): 5.96; Activity (HCT-116 [14]): Active; pEC50 [7]: 5.27; Activity (HCT-116 [15]): Active; pEC50 [8]: 5.17
NC(=O)c1cc2c(Oc3ccc(Cl)cc3)cnc(Cl)c2s1	7.96	–	–	–	< 1	–	–
NC(=O)c1cc2c(Oc3ccc(Cl)cc3)cncc2s1	8.21	–	–	–	6.3 (≈ 1.92 µg/mL)	–	pIC50 (CDK9/cyclin T1): 5.66
Fc1ccc(Oc2cncc3sc(-c4nnn[nH]4)cc23)cc1	8.26	9.1	–	–	–	–	–
CC(=O)Nc1ccc(Oc2cncc3sc(C(N)=O)cc23)cc1	7.54	–	0.152	0.204	18 (≈ 5.89 µg/mL)	0.09	–
NC(=O)c1ccc(Oc2cncc3sc(-c4nnn[nH]4)cc23)cc1	8.36	0.7	–	–	–	–	–
Cc1ccc(Oc2cncc3sc(C(N)=O)cc23)cc1	8.22	–	0.041	0.039	< 1	0.028	–
Cc1ncc(Oc2ccc(Cl)cc2)c2cc(C(N)=O)sc12	8.10	–	0.008	0.012	10 (≈ 3.19 µg/mL)	0.007	Ratio [13]: 1000; pEC50 [7]: 5.06; pEC50 [8]: < 5.00
NC(=O)c1ccc(Oc2cncc3sc(C(N)=O)cc23)cc1	7.68	–	0.232	0.217	7 (≈ 2.19 µg/mL)	0.227	–
CC(=O)Nc1ccc(Oc2cncc3sc(-c4nnn[nH]4)cc23)cc1	8.70	0.8	–	–	–	–	–
CCNC(=O)c1cc2c(Oc3ccc(Cl)cc3)cncc2s1	7.80	–	–	–	–	–	–
